Assay outcomes as filed in PubChem.
This is one part of a sample in which hits are shown more often than they occur.
STK33 kinase inh = blocks human STK33 kinase activity | Q9BYT3 | inhibition, % at 10 µM | purified STK33, MBP phosphorylation, ADP-Glo luminescence | 320,000 compounds, 0.073% hits;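 active = inhibition at or above 25%, using the most active replicate where run in duplicate; inactive = inhibition below 25%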
Target sequence (Q9BYT3 whole entry, looked up): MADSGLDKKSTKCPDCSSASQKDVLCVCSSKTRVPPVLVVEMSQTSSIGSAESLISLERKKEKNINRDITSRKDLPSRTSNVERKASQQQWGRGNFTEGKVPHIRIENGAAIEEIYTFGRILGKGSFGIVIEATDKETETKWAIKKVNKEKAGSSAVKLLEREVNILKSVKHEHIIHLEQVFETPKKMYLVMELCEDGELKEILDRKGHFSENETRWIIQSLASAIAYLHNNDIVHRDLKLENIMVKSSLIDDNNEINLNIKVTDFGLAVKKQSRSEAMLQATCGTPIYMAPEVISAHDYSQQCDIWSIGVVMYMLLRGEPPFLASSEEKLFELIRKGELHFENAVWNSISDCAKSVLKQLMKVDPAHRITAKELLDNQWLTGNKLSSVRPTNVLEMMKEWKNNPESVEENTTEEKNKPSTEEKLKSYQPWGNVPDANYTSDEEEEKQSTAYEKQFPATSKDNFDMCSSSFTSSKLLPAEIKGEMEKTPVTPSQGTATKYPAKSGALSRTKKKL
GSK3beta inhib = human GSK3beta kinase inhibition. P49841. GST-GSK3beta kinase, ADP-Glo luminescence, 60 min; hits give low values. activity score (negative = inhibition), % at 10 µM. 300,000 compounds, 0.038% hits. AID 2097;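 active = more than half of replicate wells score below -50%, meaning over 50% inhibition versus plate controls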;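 note: 0% = median DMSO wells and -100% = median GW8510 positive control wells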
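Test system – GST-tagged human GSK3beta kinase, cell-free · Incubation – 60 min enzyme reaction, room temperature · Signal – ADP-Glo luminescence · Also added – peptide substrate and ATP at 25 µM · Controls – DMSO neutral wells and GW8510 at 20 µM as positive · Buffer or medium – Tris/MgCl2 kinase buffer · Measure – Luminescence-derived activity versus plate DMSO and GW8510 wells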
GSK3 alpha inh = blocks human GSK-3 alpha kinase; inhibition, % at 10 µM; ADP-Glo luminescence, 60 min; 320,000 compounds, 0.1% hits;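 active = more than half of replicates show inhibition above 20%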;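 note: GST-tagged GSK-3 alpha with peptide substrate and 25 µM ATP; 0% = DMSO neutral wells and 100% = GW8510 positive control wells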
Dyrk1A ADPGlo = inhibitors of rat Dyrk1A kinase; 310,000 compounds, 0.43% hits; Q63470; ADP-Glo luminescence, NFATc1 peptide; inhibition, % at 12.5 µM; AID 504441; in the data active = inhibition above about 50%;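 note: plate controls were vehicle with enzyme for no effect and no enzyme for full effect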
CDK5 p35 inh = blocks human CDK5/p35 kinase activity. Q00535+Q15078. Recombinant CDK5/p35, ADP-Glo luminescence, 60 min. inhibition, % at 10 µM. 330,000 compounds, 0.01% hits;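 active = highest replicate inhibition of at least 50% and at least 75% of replicates reaching 50%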;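 note: plate controls were DMSO neutral control for no effect and GW8510 at 10 µM for full effect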
Dyrk1A artifact = ADP-Glo luciferase interference, Dyrk1A counter-screen | shares compounds with Dyrk1A ADPGlo | ADP-Glo luciferase artifact assay, no Dyrk1A, luminescence | AC50, µM (series often up to 12 µM), for the others: top-dose activity change, negative = inhibition | AID 588348 | 1,300 tested, under 10 active;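 active = fitted half-maximal dose AC50 no more than ten times the top valid tested dose, with luminescence dropping as dose rises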
Active calls of the source: *; x = not tested or not shown.

SMILES	STK33 kinase inh	GSK3beta inhib	GSK3 alpha inh	Dyrk1A ADPGlo	CDK5 p35 inh	Dyrk1A artifact
COC(=O)c1sc2cnccc2c1N	10	-16	30	58*	2	9%
CCCCn1nnnc1SCC(=O)NNC(=O)C1CCCCC1	-3	0	-1	x	-1	x
Cc1c(C(=O)OCC(=O)N2C(C)CCCC2C)oc2ccccc12 (stereo not drawn)	1	0	3	-7	0	x
Cc1onc(-c2ccccc2Cl)c1C(=O)NC(=S)Nc1ccc(C(C)(C)C)cc1	-2	4	0	x	-1	x
CC[C@@H](C)[C@H](CNC)NC[C@@H](Cc1cccc2ccccc12)NCCc1cccc(C(F)(F)F)c1	0	-5	17	55*	1	4%
N#Cc1ccc(CSc2nnc(-c3ccncc3)o2)cc1	2	0	17	2	-2	x
Cc1cccc(C(CC(=O)NCc2ccco2)c2ccccc2)c1O (stereo not drawn)	-1	-1	-3	0	-1	x
Cc1nonc1C(=O)N/N=C/c1ccc(O)c(O)c1	3	5	5	15	6	x
COc1cc(/C=N/n2c(-c3cc(C)[nH]n3)n[nH]c2=S)cc(OC)c1OC	0	-3	8	-8	1	x
O=C(c1ccc2c3n(nc2c1)-c1ccccc1CO3)N1CCOCC1	43*	-23	51*	59*	42	9µM*
C=CCNc1nc(N)c([N+](=O)[O-])c(N2CCCCCC2)n1	-2	-7	22	22	2	x
CC1CCC(NC(=O)c2cc(S(=O)(=O)N3CCCCC3)c[nH]2)CC1 (stereo not drawn)	-2	4	1	57*	0	8%
C1CN(CCN2CCOCC2)CCN1	-2	-2	-1	x	2	x
Clc1ccc2[nH]c3c(c2c1)CCc1cn[nH]c1-3	9	-36	15	51*	1	7%
COc1cccc(C(=O)Nc2ccc(F)c(F)c2F)c1	-1	1	-1	51*	-1	8%
Cc1cc(NCCCn2ccnc2)n2ncc(-c3ccc(Cl)cc3)c2n1	18	-9	12	56*	1	10%
COc1cccc(/C=C2\Oc3cc(OCC(=O)N4Cc5ccccc5C[C@H]4C(=O)O)ccc3C2=O)c1	15	1	5	16	1	x
O=C(c1ccccc1)c1ccc2ccccc2c1	x	x	x	5	-1	x
O=c1c2c([nH]c3ccc(Br)cc13)CCCC2	0	-22	-3	-8	0	x
CC(C)CC(NC(=O)C1CCC(C)CC1)C(=O)Nc1ccc2c(c1)OCCO2 (stereo not drawn)	2	0	-4	56*	0	12%
CCc1ccccc1NS(=O)(=O)c1ccc2[nH]cc(C(=O)NC3CCCC3)c(=O)c2c1	x	1	x	1	1	x
CC(/C=C/c1ccccc1)=N/O	0	0	5	1	0	x
c1ccc(CCCNCC2COc3ccccc3O2)cc1 (stereo not drawn)	-1	2	x	4	-4	x
Cc1cc(-c2ccc(C(=O)O)s2)cnc1N	-1	-4	0	65*	0	9%
O=C(NNC1=C(C(=O)C(F)(F)F)CCC1)c1ccccc1O	2	1	-2	56*	-1	10%
SMILES	STK33 kinase inh	GSK3beta inhib	GSK3 alpha inh	Dyrk1A ADPGlo	CDK5 p35 inh	Dyrk1A artifact
Nc1nnc(-c2cccc(F)c2)s1	2	2	0	23	4	x
O=C1c2ccccc2C(=O)C1c1ccccn1	35*	-3	8	61*	18	12%
CCOC(=O)C1CCCN(c2c(NCCCN3CCCC(C)C3)c(=O)c2=O)C1 (stereo not drawn)	-1	1	-2	59*	2	7%
CC1(C)OC(=O)C(=Cc2ccc(-c3ccc(S(N)(=O)=O)cc3)o2)C(=O)O1	-1	0	-1	-1	0	x
O=C1/C(=C/c2ccc3c(c2)OCO3)Oc2cc(OCC(=O)N3CCC[C@H]3C(=O)O)ccc21	5	1	59*	71*	0	16%
COc1ccc(/C=N/NC(=O)c2cccc(COCC(F)(F)C(F)F)c2)cc1	x	1	x	-4	-1	x
Cc1ccc2c(c1)C(=C(C#N)C#N)CCN2	x	x	x	61*	4	9%
CC1CCN(c2ncnc3nc[nH]c23)CC1	17	-6	18	81*	2	8%
Cc1cc(C)n(CCC(=O)N=Nc2c(O)[nH]c3ccccc23)n1	-1	0	8	-4	-2	x
